Our source for the Activity, inhibition and Ratio values is ChEMBL document CHEMBL4002604, “Evaluation of biological properties of 3,3',4,4'-benzophenonetetracarboxylic dianhydride derivatives and their ability to inhibit hexokinase activity” (2017).

A value given as a limit tells only on which side of the number the result lay.

Assay [1] relates to P19. Put plainly: Cytotoxicity against undifferentiated mouse P19 cells assessed as mitochondrial membrane potential at 100 uM after 72 hrs by TMRF dye based fluorescence assay relative to control. It counts as functional. Put shortly: (§1)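 Undifferentiated (P19SCs) or differentiated (P19dCs) P19 cells incubated 24 or 72 h with 1 or 100 µM. Mitochondrial membrane potential and mitochondrial superoxide levels measured and expressed relative to untreated control. Means ± SD from 4 independent measurements, at least 4 repeats each. Significance at p<0.05.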

In assay [2] the test system is P19. Put plainly: Cytotoxicity against undifferentiated mouse P19 cells assessed as cell mass at 1 to 100 uM after 72 hrs by SRB assay relative to control. The class given is functional. Put shortly:
(§2)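 Cell mass by SRB assay in P19 cells (CRL-1825), either undifferentiated (P19SCs) or differentiated (P19dCs). Cells exposed to 1, 10 or 100 µM for 24, 48 or 72 h. Values expressed relative to untreated control. Means ± SD from at least 4 independent measurements, 6 repeats each. Significance vs control at p<0.05.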
For orientation: The SRB assay estimates cell density from bound dye.

In assay [3] the test system is P19. Put plainly: Cytotoxicity against undifferentiated mouse P19 cells assessed as metabolic activity at 1 to 100 uM after 48 hrs by resazurin assay relative to control. It counts as functional. Put shortly:
(§3)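 Metabolic activity by resazurin reduction in undifferentiated (P19SCs) or differentiated (P19dCs) P19 cells. Exposure to 1, 10 or 100 µM for 24, 48 or 72 h. Read-out relative to untreated control. Significance vs control at p<0.05.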

Assay [4] has as its system P19. Put plainly: Cytotoxicity against differentiated mouse P19 cells assessed as mitochondrial membrane potential at 100 uM after 24 hrs by TMRF dye based fluorescence assay relative to control. It counts as functional. An outline of the steps: as §1
The subject of assay [5] is P19. The assay is described as follows: Cytotoxicity against differentiated mouse P19 cells assessed as metabolic activity at 1 to 100 uM after 72 hrs by resazurin assay relative to control. It counts as functional. An outline of the steps:
as §3

The subject of assay [6] is P19. The assay is described as follows: Cytotoxicity against differentiated mouse P19 cells assessed as mitochondrial superoxide anion level at 1 uM after 72 hrs by MitoSox dye based fluorescence assay relative to control. The class given is functional. An outline of the steps:
as §1

The test system of assay [7] is P19. The assay is described as follows: Cytotoxicity against undifferentiated mouse P19 cells assessed as metabolic activity at 1 to 100 uM after 24 hrs by resazurin assay relative to control. The class given is functional. Put shortly: as §3
(In general: Alamar Blue is a resazurin reagent that responds to reducing activity.)

Assay [8] relates to P19. The assay is described as follows: Cytotoxicity against undifferentiated mouse P19 cells assessed as mitochondrial superoxide anion level at 1 uM after 72 hrs by MitoSox dye based fluorescence assay relative to control. The class given is functional. An outline of the steps: as §1
The test system of assay [9] is P19. Put plainly: Cytotoxicity against differentiated mouse P19 cells assessed as mitochondrial superoxide anion level at 100 uM after 72 hrs by MitoSox dye based fluorescence assay relative to control. The class given is functional. An outline of the steps:
as §1

Assay [10] has as its system P19. The assay is described as follows: Cytotoxicity against undifferentiated mouse P19 cells assessed as mitochondrial membrane potential at 100 uM after 24 hrs by TMRF dye based fluorescence assay relative to control. It counts as functional. An outline of the steps:
as §1

The test system of assay [11] is P19. The assay is described as follows: Cytotoxicity against undifferentiated mouse P19 cells assessed as mitochondrial superoxide anion level at 100 uM after 24 hrs by MitoSox dye based fluorescence assay relative to control. It counts as functional. An outline of the steps:
as §1

Assay [12] deals with P19. Put plainly: Cytotoxicity against differentiated mouse P19 cells assessed as mitochondrial membrane potential at 1 uM after 24 hrs by TMRF dye based fluorescence assay relative to control. It counts as functional. An outline of the steps:
as §1

Assay [13] relates to P19. The assay is described as follows: Cytotoxicity against differentiated mouse P19 cells assessed as mitochondrial membrane potential at 100 uM after 72 hrs by TMRF dye based fluorescence assay relative to control. It counts as functional. Put shortly:
as §1

In assay [14] the test system is P19. Put plainly: Cytotoxicity against undifferentiated mouse P19 cells assessed as cell mass at 1 to 100 uM after 24 hrs by SRB assay relative to control. It counts as functional. Put shortly: as §2
The target of assay [15] is T1, Hexokinase-2 (Mus musculus) (UniProt O08528).
T1 sequence (whole entry): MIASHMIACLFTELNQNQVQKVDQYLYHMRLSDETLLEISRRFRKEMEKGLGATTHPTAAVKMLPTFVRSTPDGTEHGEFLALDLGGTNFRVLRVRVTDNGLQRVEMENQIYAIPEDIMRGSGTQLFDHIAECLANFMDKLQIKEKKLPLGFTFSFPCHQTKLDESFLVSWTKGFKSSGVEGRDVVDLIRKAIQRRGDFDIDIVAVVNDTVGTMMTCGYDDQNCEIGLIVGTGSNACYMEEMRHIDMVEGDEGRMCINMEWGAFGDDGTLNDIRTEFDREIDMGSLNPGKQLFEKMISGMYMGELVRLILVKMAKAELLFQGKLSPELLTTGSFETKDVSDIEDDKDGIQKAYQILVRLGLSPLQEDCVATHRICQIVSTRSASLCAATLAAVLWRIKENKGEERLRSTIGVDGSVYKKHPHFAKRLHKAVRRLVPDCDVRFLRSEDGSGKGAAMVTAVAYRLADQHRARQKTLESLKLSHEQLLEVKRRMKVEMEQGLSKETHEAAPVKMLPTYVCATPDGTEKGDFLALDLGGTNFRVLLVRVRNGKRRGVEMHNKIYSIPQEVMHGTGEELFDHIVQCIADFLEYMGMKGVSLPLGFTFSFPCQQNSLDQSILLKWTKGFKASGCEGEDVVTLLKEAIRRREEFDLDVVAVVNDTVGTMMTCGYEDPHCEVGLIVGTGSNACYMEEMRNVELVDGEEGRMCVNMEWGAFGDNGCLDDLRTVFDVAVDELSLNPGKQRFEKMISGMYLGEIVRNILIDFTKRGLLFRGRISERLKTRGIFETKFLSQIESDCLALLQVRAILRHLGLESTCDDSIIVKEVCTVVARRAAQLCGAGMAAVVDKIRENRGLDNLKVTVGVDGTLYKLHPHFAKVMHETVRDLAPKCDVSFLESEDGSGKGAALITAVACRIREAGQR
The assay is described as follows: Inhibition of HK2 isolated from mouse undifferentiated P19 cell lysates using [U-14C]-labeled glucose as substrate in presence of ATP and NADP by G6PD enzyme coupled spectrophotometric assay. The following applies: in the assay text read “glucose” for “[U-14C]-labeled glucose”. An outline of the steps: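 Coupled hexokinase assay at 340 nm following G6P-dependent NADP→NADPH conversion. Enzyme source is freshly prepared, centrifuged undifferentiated P19 lysate supernatant or recombinant human HKII. Buffer: 100 mM Tris-HCl pH 8.0, 0.5 mM EDTA, 10 mM MgCl2, 2 mM glucose, 0.1 mM NADP, 0.1 U/ml G6PD. Preincubated 10 min at 37°C; reaction started with 10 mM ATP. Means ± SD, 4 experiments, at least 4 repeats each.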

Assay [16] addresses T1, Hexokinase-2 (Mus musculus). Put plainly: Potency index, ratio of compound effect to 2-DG effect for inhibition of HK2 in mouse undifferentiated P19 cells.
Assay [17] deals with P19. Put plainly: Cytotoxicity against differentiated mouse P19 cells assessed as mitochondrial superoxide anion level at 100 uM after 24 hrs by MitoSox dye based fluorescence assay relative to control. The class given is functional. Put shortly: as §1
The test system of assay [18] is P19. The assay is described as follows: Cytotoxicity against differentiated mouse P19 cells assessed as metabolic activity at 1 to 100 uM after 24 hrs by resazurin assay relative to control. The class given is functional. Put shortly:
as §3

Assay [19] has as its system P19. The assay is described as follows: Cytotoxicity against differentiated mouse P19 cells assessed as metabolic activity at 1 to 100 uM after 48 hrs by resazurin assay relative to control. It counts as functional. An outline of the steps:
as §3

In assay [20] the test system is P19. Put plainly: Cytotoxicity against differentiated mouse P19 cells assessed as cell mass at 1 to 100 uM after 24 hrs by SRB assay relative to control. It counts as functional. An outline of the steps:
as §2

Assay [21] concerns P19. The assay is described as follows: Cytotoxicity against differentiated mouse P19 cells assessed as mitochondrial membrane potential at 1 uM after 72 hrs by TMRF dye based fluorescence assay relative to control. It counts as functional. Put shortly:
as §1

As for `O=C(c1ccc2c(c1)C(=O)N(c1cccc(O)c1)C2=O)c1ccc2c(c1)C(=O)N(c1cccc(O)c1)C2=O`, the Activity in [1] is recorded as 131.1%; in assay [2], 58.9%; in assay [3] it was 76.5%; in assay [4] it was 96.4%; in [5], 91.5%; in assay [6], 105.3%. The Activity in [7] worked out at 102.6%; in assay [8], 106%; in assay [9], 149.1%; in assay [10] it was 91%; in assay [11] it was 55.1%; in assay [12], 94.5%. Besides, the Activity came to 50.9% in assay [13]; 103.3% in [14]; 117.4% in [17]; 100% in assay [18]; 97.5% in assay [19]; 100% in assay [20]. In addition, the Activity in [21] is given as 87.8%. Moreover, the inhibition result in assay [15] is “Dose-dependent effect”. Also, in assay [16], the Ratio is greater than 500.
